Laboratory results reported in the RNAGym collection of RNA variant scans (doi:10.1002/anie.201605470).

B1: Osa-1-4 twister ribozyme (parent)
chain: CCGCCUAACACUGCCAAUGCCGGUCCCAAGCCCGGAUAAAAGUGGAGGGGGCGG

Variants of: B1
Experiment: self-cleavage, relative activity (ratio to wild type); higher = more cleavage; co-transcriptional
Summary of the method: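 The 48 positions downstream of the cleavage site in a 54-nucleotide Oryza sativa twister ribozyme template were synthesised at 97 % wild-type base and 1 % of each other base. The template was transcribed in vitro at 37 °C for 2 h, with self-cleavage allowed during transcription. Reads with or without upstream sequence after deep sequencing marked cleavage status, and relative activity is fraction cleaved normalised to wild type.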

In order of falling self-cleavage:
1. CCGCCUCAAACUGCCAAUGCCGGUCCCAAGCCCGGAUAAAAGUGGAGGGGGCGG  0.09
2. CCGCCUCACACGGCCAAUGCCGGUCCCAAGCCCGGAUAAAAGUGGAGGGGGCGG  0.09
3. CCGCCUCACACUGCGAAUGCCGGUCCCAAGCCCGGAUAAAAGUGGAGGGGGCGG  0.07
4. CCGCCUCACACUGCCAAUGCCAGUCCCAAGCCCGGAUAAAAGUGGAGGGGGCGG  0.07
5. CCGCCUCACACUGCCAAUGCCGGUCCCAAGCCCGGAUAAAAGUGGAGGGGGGGG  0.07
6. CCGCCUCCCACUGCCAAUGCCGGUCCCAAGCCCGGAUAAAAGUGGAGGGGGCGG  0.07
7. CCGCCUCACACUGCCAAUGCAGGUCCCAAGCCCGGAUAAAAGUGGAGGGGGCGG  0.06
8. CCGCCUCACACUGCCAAUGUCGGUCCCAAGCCCGGAUAAAAGUGGAGGGGGCGG  0.06
9. CCGCCUCACACUGCCAAUGACGGUCCCAAGCCCGGAUAAAAGUGGAGGGGGCGG  0.06
10. CCGCCUCACACUGCCAAUGCCGGUCCAAAGCCCGGAUAAAAGUGGAGGGGGCGG  0.06
11. CCGCCUCACACUGCCAAUGCCGGUCCCAAGCCCGGAUAAAAGUGGAGGGGGAGG  0.06
12. CCGCCUCACACUGCCAAUGCCGGUCCCAAGCCCGGAUAAAAGUGGAGGGGGUGG  0.06
13. CCGCCUCACAAUGCCAAUGCCGGUCCCAAGCCCGGAUAAAAGUGGAGGGGGCGG  0.06
14. CCGCCUCUCACUGCCAAUGCCGGUCCCAAGCCCGGAUAAAAGUGGAGGGGGCGG  0.06
15. CCGCCUCACACUGCCAAUGCCGGUCCCAAGCCCGGAUAAAAGUGGAGGGGGCGU  0.06
16. CCGCCUCACACUGCCAAUGCCGGUCCCAAGCCCGGAUAAAAGUGGAGGGGGCAG  0.06
17. CCGCCUCACACUGCCAAUGCCGGUCCCAAGUCCGGAUAAAAGUGGAGGGGGCGG  0.05
18. CCGCCUCACACUGCCAAUGCCGGUCCCAAGCCCUGAUAAAAGUGGAGGGGGCGG  0.05
19. CCGCCUCACACUGCCAAUGCCGGUCCCAAGCCCGGAUAAAAGUUGAGGGGGCGG  0.05
20. CCGCCUCACACUGCCAAUGCCGGUCCCAAGCCCGGAUAAAAGUAGAGGGGGCGG  0.05
21. CCGCCUCACACUGCCAAUGCCGGUCCCAAGCCCGGAUAAAAGUCGAGGGGGCGG  0.05
22. CCGCCUCACACUGCCAAUGCCGGUCUCAAGCCCGGAUAAAAGUGGAGGGGGCGG  0.05
23. CCGCCUCACACUGCCAAUGCCGAUCCCAAGCCCGGAUAAAAGUGGAGGGGGCGG  0.05
24. CCGCCUCACAUUGCCAAUGCCGGUCCCAAGCCCGGAUAAAAGUGGAGGGGGCGG  0.05
25. CCGCCUCGCACUGCCAAUGCCGGUCCCAAGCCCGGAUAAAAGUGGAGGGGGCGG  0.05
26. CCGCCUCACACUGCCAAUGCCGGUACCAAGCCCGGAUAAAAGUGGAGGGGGCGG  0.05
27. CCGCCUCACACUGCCAAUACCGGUCCCAAGCCCGGAUAAAAGUGGAGGGGGCGG  0.05
28. CCGCCUCACACUGCCAAUGCCGGUCCCAAGCCCGUAUAAAAGUGGAGGGGGCGG  0.05
29. CCGCCUCACACAGCCAAUGCCGGUCCCAAGCCCGGAUAAAAGUGGAGGGGGCGG  0.05
30. CCGCCUCACACUGCCAAUGCCGGUCCCAAGCCCGGAUAAAAGUGGAGGGGGCGC  0.05
31. CCGCCUCACACUGCCAAUGCCGGUCCCAAGCCCGGAUAAAAGUGGAGGGGGCGA  0.05
32. CCGCCUCACACUGCCAAUGCCGGUCCCAAGCCAGGAUAAAAGUGGAGGGGGCGG  0.05
33. CCGCCUCACACUGCCAAUGCCGGUCCCAAGCCCCGAUAAAAGUGGAGGGGGCGG  0.04
34. CCGCCUCACACUGCCAAUGCCGGUCCCAAGCACGGAUAAAAGUGGAGGGGGCGG  0.04
35. CCGCCUCACACUGCCAAUGCUGGUCCCAAGCCCGGAUAAAAGUGGAGGGGGCGG  0.04
36. CCGCCUCACACUGUCAAUGCCGGUCCCAAGCCCGGAUAAAAGUGGAGGGGGCGG  0.04
37. CCGCCUCACACUGACAAUGCCGGUCCCAAGCCCGGAUAAAAGUGGAGGGGGCGG  0.04
38. CCGCCUCACACUGCCAAUGCCGGUCCCAAGCCCGGAUAAAAGUGGAGGGAGCGG  0.04
39. CCGCCUCACACUGCCAAUGCCGGUCCCAAGCCCGGAUAAAAGUGGAGGGCGCGG  0.04
40. CCGCCUCACACUGCCAAUGCCGGUCCCAAGCCCGGAUAAAAGUGGAGGGUGCGG  0.04
41. CCGCCUCACACUGCAAAUGCCGGUCCCAAGCCCGGAUAAAAGUGGAGGGGGCGG  0.04
42. CCGCCUCACACUGCUAAUGCCGGUCCCAAGCCCGGAUAAAAGUGGAGGGGGCGG  0.04
43. CCGCCUCACACUGCCAAUGCCGGUCCCAAGCCCGGAUAAAAGUGGAGGGGACGG  0.04
44. CCGCCUCACACUGCCAAUGCCUGUCCCAAGCCCGGAUAAAAGUGGAGGGGGCGG  0.04
45. CCGCCUCACAGUGCCAAUGCCGGUCCCAAGCCCGGAUAAAAGUGGAGGGGGCGG  0.04
46. CCGCCUCACACUGCCAAUGCCGGUUCCAAGCCCGGAUAAAAGUGGAGGGGGCGG  0.04
47. CCGCCUCACACUGCCAAUGCCGGUCCCAAGCCCGGAUAAAAGUGGAAGGGGCGG  0.04
48. CCGCCUCACACUGCCAAUGCCGGUCCCAAGCCCGGAUAAAAGUGGAGGGGGCGG  0.04
49. CCGCCUCACACUGCCAAUGCCGGUCCCAAGCCCGCAUAAAAGUGGAGGGGGCGG  0.04
50. CCGCCUCACACUGCCAAUGCCGGUCCCAAGCCCGAAUAAAAGUGGAGGGGGCGG  0.04
51. CCGCCUCACACUGCCAAUGCCGGUCCCAAGCCCGGAUAAAAAUGGAGGGGGCGG  0.04
52. CCGCCUCAGACUGCCAAUGCCGGUCCCAAGCCCGGAUAAAAGUGGAGGGGGCGG  0.04
53. CCGCCUCACACCGCCAAUGCCGGUCCCAAGCCCGGAUAAAAGUGGAGGGGGCGG  0.04
54. CCGCCUCACACUGCCAAUGCCGGUCCCAAGCCUGGAUAAAAGUGGAGGGGGCGG  0.04
55. CCGCCUCACACUGCCAAUGCCGGUCCCAAGCCCAGAUAAAAGUGGAGGGGGCGG  0.03
56. CCGCCUCACACUGGCAAUGCCGGUCCCAAGCCCGGAUAAAAGUGGAGGGGGCGG  0.03
57. CCGCCUCACACUGCCAAUGCCGGUCACAAGCCCGGAUAAAAGUGGAGGGGGCGG  0.03
58. CCGCCUCACACUGCCAAUGCCGGUCCCAAGCCCGGAUAAAAGUGGAGGGGUCGG  0.03
59. CCGCCUCACACUGCCAAUGCCGGUCCUAAGCCCGGAUAAAAGUGGAGGGGGCGG  0.03
60. CCGCCUCACACUGCCAAUGCCGGUCCCAAGCCCGGAUAAAAGUGAAGGGGGCGG  0.03
61. CCGCCUCACACUGCCAAUGCCGGUCCCAAGCCCGGAUAAAAGUGGAUGGGGCGG  0.03
62. CCGCCUCACACUGCCAAUUCCGGUCCCAAGCCCGGAUAAAAGUGGAGGGGGCGG  0.03
63. CCGCCUCACACUGCCAAUGCCGGUCCCAAGCCCGGAUAAAACUGGAGGGGGCGG  0.03
64. CCGCCUCACACUGCCAAUGCCGGUCCCAAGCCCGGAUAAAAGUGGAGGGGGCUG  0.03
65. CCGCCUCACACUGCCAAUGCCGGUCCCAAGGCCGGAUAAAAGUGGAGGGGGCGG  0.02
66. CCGCCUCACACUGCCAAUGCCGGUCCCAAGCGCGGAUAAAAGUGGAGGGGGCGG  0.02
67. CCGCCUCACACUGCCAAUGCCGGUCCCAAGCUCGGAUAAAAGUGGAGGGGGCGG  0.02
68. CCGCCUCACACUACCAAUGCCGGUCCCAAGCCCGGAUAAAAGUGGAGGGGGCGG  0.02
69. CCGCCUCACACUCCCAAUGCCGGUCCCAAGCCCGGAUAAAAGUGGAGGGGGCGG  0.02
70. CCGCCUCACACUGCCAAUGCCGGUCCCAAGCCCGGAUAAAAGUGGAGAGGGCGG  0.02
71. CCGCCUCACACUGCCAAUGCCGGUCCCAAGCCCGGAUAAAAGUGGAGCGGGCGG  0.02
72. CCGCCUCACACUGCCAAUGCCGGUCGCAAGCCCGGAUAAAAGUGGAGGGGGCGG  0.02
73. CCGCCUCACACUGCCAAUGCCGGUCCCAAGCCCGGAUAAAAGUGGAGGGGCCGG  0.02
74. CCGCCUCACACUGCCAAUGCCGUUCCCAAGCCCGGAUAAAAGUGGAGGGGGCGG  0.02
75. CCGCCUCACACUGCCAAUGCCCGUCCCAAGCCCGGAUAAAAGUGGAGGGGGCGG  0.02
76. CCGCCUCACACUGCCAAUGCCGGUCCGAAGCCCGGAUAAAAGUGGAGGGGGCGG  0.02
77. CCGCCUCACACUGCCAAUGCCGGUCCCAAGCCCGGAUAAAAGUGUAGGGGGCGG  0.02
78. CCGCCUCACACUGCCAAUGCCGGUGCCAAGCCCGGAUAAAAGUGGAGGGGGCGG  0.02
79. CCGCCUCACACUGCCAAUGCCGGUCCCAAGCCCGGAUAAAAGUGGACGGGGCGG  0.02
80. CCGCCUCACACUGCCAAUCCCGGUCCCAAGCCCGGAUAAAAGUGGAGGGGGCGG  0.02
81. CCGCCUCACACUGCCAAUGCCGGUCCCAAGCCCGGAUAAAAUUGGAGGGGGCGG  0.02
82. CCGCCUCAUACUGCCAAUGCCGGUCCCAAGCCCGGAUAAAAGUGGAGGGGGCGG  0.02
83. CCGCCUCACACUGCCAAUGCCGGUCCCAAGCCCGGAUAAAAGUGGAGGUGGCGG  0.02
84. CCGCCUCACACUGCCAAUGCCGGUCCCAAGCCCGGAUAAAAGUGGAGGAGGCGG  0.02
85. CCGCCUCACACUGCCAAUGCCGGUCCCAAGCCGGGAUAAAAGUGGAGGGGGCGG  0.02
86. CCGCCUCACACUGCCAAUGCCGGUCCCAAGACCGGAUAAAAGUGGAGGGGGCGG  0.01
87. CCGCCUCACACUGCCAAUGCGGGUCCCAAGCCCGGAUAAAAGUGGAGGGGGCGG  0.01
88. CCGCCUCACACUUCCAAUGCCGGUCCCAAGCCCGGAUAAAAGUGGAGGGGGCGG  0.01
89. CCGCCUCACACUGCCAAUGCCGGUCCCAAGCCCGGAUAAAAGUGGAGUGGGCGG  0.01
90. CCGCCUCACACUGCCAAUGGCGGUCCCAAGCCCGGAUAAAAGUGGAGGGGGCGG  0.01
91. CCGCCUCACACUGCCAAUGCCGCUCCCAAGCCCGGAUAAAAGUGGAGGGGGCGG  0.01
92. CCGCCUCACACUGCCAAUGCCGGUCCCAAGCCCGGAUAAAAGUGCAGGGGGCGG  0.01
93. CCGCCUCACACUGCCAAUGCCGGUCCCAAACCCGGAUAAAAGUGGAGGGGGCGG  0.01
94. CCGCCUCACACUGCCAAUGCCGGUCCCAAUCCCGGAUAAAAGUGGAGGGGGCGG  0.01
95. CCGCCUCACACUGCCAAUGCCGGUCCCAACCCCGGAUAAAAGUGGAGGGGGCGG  0.01
96. CCGCCUCACACUGCCAAUGCCGGUCCCAAGCCCGGAUAAAAGUGGAGGCGGCGG  0.01
97. CCGCCUCACACUGCCAAUGCCGGUCCCAAGCCCGGAUAAAAGUGGAGGGGGCCG  0.01
